Here are results for 15 compounds from ChEMBL document CHEMBL4393724, “Betulin-1,4-quinone hybrids: Synthesis, anticancer activity and molecular docking study with NQO1 enzyme” (Eur J Med Chem, 2019).

Common to all, as to format: functional, cell-based
In one experiment the test system is SNB-19. As to the kind of experiment: Antiproliferative activity against human SNB19 cells assessed as reduction in cell viability incubated for 72 hrs by WST1 assay. Conditions: for IC50: snb-19; for pIC50: Homo sapiens, SNB-19, 72 h, read-out: IC50. (Tetrazolium dyes change colour on reduction, which living cells bring about.)
The next experiment concerns COLO-829. As to the kind of experiment: Antiproliferative activity against human COLO829 cells assessed as reduction in cell viability incubated for 72 hrs by WST1 assay. The settings on record: for pIC50: Homo sapiens, COLO-829, 72 h, read-out: IC50; for IC50: colo-829.
Another experiment has as its system C32. As to the kind of experiment: Antiproliferative activity against human C32 cells assessed as reduction in cell viability incubated for 72 hrs by WST1 assay. The settings on record: for IC50: c32; for pIC50: Homo sapiens, C32, 72 h, read-out: IC50. An outline of the steps: (§1)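 Cells held at 37 °C under 5% CO2 and seeded at 5 × 10^4 cells/well in DMEM with 10% FCS plus streptomycin and penicillin. Compounds were dissolved in DMSO and exposed for 72 h. WST-1 formazan was read at 450 nm. IC50 was derived from the mean ± SD of at least three independent experiments run in triplicate. Cisplatin served as reference.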

In a further experiment the test system is MCF7. As to the kind of experiment: Antiproliferative activity against human MCF7 cells assessed as reduction in cell viability incubated for 72 hrs by WST1 assay. Conditions: for IC50: mcf7; for pIC50: Homo sapiens, MCF7, 72 h, read-out: IC50; call rule not given here. An outline of the steps: as §1
Another experiment relates to T47D. As to the kind of experiment: Antiproliferative activity against human T47D cells assessed as reduction in cell viability incubated for 72 hrs by WST1 assay. The settings on record: for IC50: t47d; for pIC50: Homo sapiens, T47D, 72 h, read-out: IC50.
A further experiment deals with MDA-MB-231. Kind of experiment: Antiproliferative activity against human MDA-MB-231 cells assessed as reduction in cell viability incubated for 72 hrs by WST1 assay. The settings on record: for IC50: mda-mb-231; for pIC50: Homo sapiens, MDA-MB-231, 72 h, read-out: IC50.
A further experiment has as its system A549. Kind of experiment: Antiproliferative activity against human A549 cells assessed as reduction in cell viability incubated for 72 hrs by WST1 assay. The settings on record: for IC50: a549; for pIC50: Homo sapiens, A549, 72 h, read-out: IC50. In outline: as §1

pIC50: −log10 of the molar value.

With `Cc1ccc2c(n1)C(=O)C(Cl)=C(Cl)C2=O`, the IC50 result in the experiment on SNB-19, in the experiment with C32, with MCF7, in the experiment with T47D, in the experiment with MDA-MB-231 and in the experiment with A549 was “Not Active” throughout. Further, the pIC50 with COLO-829 is 4.58.
Take `C=C(C)[C@@H]1CC[C@]2(CO)CC[C@]3(C)[C@H](CC[C@@H]4[C@@]5(C)CC[C@H](O)C(C)(C)[C@@H]5CC[C@]43C)[C@@H]12` [BETULIN]: the IC50 entry with SNB-19, with COLO-829 and in the experiment with C32 was “Not Active” in each case. The pIC50 with MCF7 was 4.36; in the experiment on T47D, 4.68; with MDA-MB-231 it was 4.02; in the experiment with A549 it was 4.22.
Regarding `C=C(COC1=C(Cl)C(=O)c2cccnc2C1=O)[C@@H]1CC[C@]2(COC(C)=O)CC[C@]3(C)[C@H](CC[C@@H]4[C@@]5(C)CC[C@H](OC(C)=O)C(C)(C)[C@@H]5CC[C@]43C)[C@@H]12`, the pIC50 is 4.20 in the experiment on SNB-19; 6.89 with COLO-829; 4.64 in the experiment with C32; 4.93 in the experiment on MCF7; 4.89 with T47D; 4.22 in the experiment on MDA-MB-231. Also, the pIC50 with A549 is 5.48.
In the case of `C=C(COC1=C(Cl)C(=O)c2ccccc2C1=O)[C@@H]1CC[C@]2(COC(C)=O)CC[C@]3(C)[C@H](CC[C@@H]4[C@@]5(C)CC[C@H](OC(C)=O)C(C)(C)[C@@H]5CC[C@]43C)[C@@H]12`, the IC50 entry with SNB-19, in the experiment on COLO-829, in the experiment on MCF7 and in the experiment on T47D was “Not Active” each time. Moreover, the pIC50 was 4.61 in the experiment on C32, 4.21 with MDA-MB-231 and 4.27 in the experiment on A549.
For the compound `C#CC(=O)OC[C@]12CC[C@@H](C(=C)C)[C@@H]1[C@H]1CC[C@@H]3[C@@]4(C)CC[C@H](OC5=C(Cl)C(=O)c6ccccc6C5=O)C(C)(C)[C@@H]4CC[C@@]3(C)[C@]1(C)CC2`, the IC50 entry in the experiment on SNB-19 and in the experiment on COLO-829 was “Not Active” in each case. Moreover, the pIC50 in the experiment with C32 was 5.98; in the experiment on MCF7 it was 4.44; in the experiment with T47D it was 4.02; with MDA-MB-231, 5.17; in the experiment with A549, 5.89.
Turning to `C=C(C)[C@@H]1CC[C@]2(COC3=C(Cl)C(=O)c4ccccc4C3=O)CC[C@]3(C)[C@H](CC[C@@H]4[C@@]5(C)CC[C@H](O)C(C)(C)[C@@H]5CC[C@]43C)[C@@H]12`, the negative-log IC50 (pIC50) in the experiment on SNB-19 is 5.02; in the experiment on T47D, 5.83; in the experiment on A549 it was 4.97. The IC50 entry in the experiment on COLO-829, in the experiment with C32, in the experiment on MCF7 and in the experiment on MDA-MB-231 was “Not Active” in each case.
For `C=C(C)[C@@H]1CC[C@]2(COC3=C(Cl)C(=O)c4ccc(C)nc4C3=O)CC[C@]3(C)[C@H](CC[C@@H]4[C@@]5(C)CC[C@H](OC(C)=O)C(C)(C)[C@@H]5CC[C@]43C)[C@@H]12`, the IC50 result with SNB-19 and with T47D was “Not Active” throughout. The pIC50 is 4.03 in the experiment with COLO-829; 5.88 in the experiment with C32; 4.05 in the experiment on MCF7; 5.23 with MDA-MB-231; 6.19 in the experiment on A549.
Consider `C=C(C)[C@@H]1CC[C@]2(COC3=C(Cl)C(=O)c4ccc(C)nc4C3=O)CC[C@]3(C)[C@H](CC[C@@H]4[C@@]5(C)CC[C@H](O)C(C)(C)[C@@H]5CC[C@]43C)[C@@H]12`, for which the IC50 entry in the experiment with SNB-19 and in the experiment on MCF7 was “Not Active” each time. For the same compound, the pIC50 in the experiment on COLO-829 was 5.95; in the experiment on C32, 4.90; in the experiment on T47D, 4.04; in the experiment on MDA-MB-231, 4.96; with A549, 5.79.
Turning to `C=C(COC1=C(Cl)C(=O)c2ccc(C)nc2C1=O)[C@@H]1CC[C@]2(COC(C)=O)CC[C@]3(C)[C@H](CC[C@@H]4[C@@]5(C)CC[C@H](OC(C)=O)C(C)(C)[C@@H]5CC[C@]43C)[C@@H]12`, the IC50 result in the experiment on SNB-19 is “Not Active”. For the same compound, the pIC50 with COLO-829 was 6.92; in the experiment on C32 it was 5.94; in the experiment with MCF7 it was 6.03; in the experiment on T47D, 4.99; in the experiment with MDA-MB-231, 6.96; in the experiment with A549, 6.08.
Regarding `O=C1C(Cl)=C(Cl)C(=O)c2ccccc21` [Dichlon], the IC50 result in the experiment with SNB-19, with C32, in the experiment with MCF7, in the experiment with T47D, in the experiment with MDA-MB-231 and in the experiment with A549 was “Not Active” in each case. Also, the pIC50 with COLO-829 was 4.42.
With `C=C(C)[C@@H]1CC[C@]2(COC(C)=O)CC[C@]3(C)[C@H](CC[C@@H]4[C@@]5(C)CC[C@H](OC6=C(Cl)C(=O)c7cccnc7C6=O)C(C)(C)[C@@H]5CC[C@]43C)[C@@H]12`, the IC50 entry with SNB-19, in the experiment on COLO-829, in the experiment with C32, in the experiment with MCF7 and in the experiment on MDA-MB-231 was “Not Active” in each case. Moreover, the pIC50 with T47D is 4.06; in the experiment on A549, 4.87.
For the compound `C#CC(=O)OC[C@]12CC[C@@H](C(=C)C)[C@@H]1[C@H]1CC[C@@H]3[C@@]4(C)CC[C@H](OC5=C(Cl)C(=O)c6ccc(C)nc6C5=O)C(C)(C)[C@@H]4CC[C@@]3(C)[C@]1(C)CC2`, the pIC50 in the experiment on SNB-19 was 4.96; in the experiment on MCF7 it was 4.75; in the experiment on MDA-MB-231, 4.43; in the experiment on A549, 4.73. The IC50 entry with COLO-829, in the experiment on C32 and in the experiment on T47D was “Not Active” in each case.
For `C=C(C)[C@@H]1CC[C@]2(COC3=C(Cl)C(=O)c4ccccc4C3=O)CC[C@]3(C)[C@H](CC[C@@H]4[C@@]5(C)CC[C@H](OC(C)=O)C(C)(C)[C@@H]5CC[C@]43C)[C@@H]12`, the pIC50 in the experiment on SNB-19 is 5.47; in the experiment with COLO-829, 5.97; in the experiment with C32 it was 4.86; with MCF7, 4.15; with T47D it was 4.90; in the experiment with A549, 5.94. In the experiment with MDA-MB-231, the IC50 result was “Not Active”.
In the case of `C=C(C)[C@@H]1CC[C@]2(COC3=C(Cl)C(=O)c4cccnc4C3=O)CC[C@]3(C)[C@H](CC[C@@H]4[C@@]5(C)CC[C@H](O)C(C)(C)[C@@H]5CC[C@]43C)[C@@H]12`, the IC50 result with SNB-19 and in the experiment on C32 was “Not Active” in each case. Moreover, the pIC50 is 4.02 in the experiment on COLO-829; 4.02 in the experiment on MCF7; 4.88 in the experiment with T47D; 4.09 with MDA-MB-231; 5.07 in the experiment on A549.
For `C=C(C)[C@@H]1CC[C@]2(COC3=C(Cl)C(=O)c4cccnc4C3=O)CC[C@]3(C)[C@H](CC[C@@H]4[C@@]5(C)CC[C@H](OC(C)=O)C(C)(C)[C@@H]5CC[C@]43C)[C@@H]12`, the IC50 result in the experiment on SNB-19, in the experiment on COLO-829, in the experiment on C32, with T47D and with MDA-MB-231 was “Not Active” throughout. Moreover, the pIC50 with MCF7 is 4.01; in the experiment on A549, 4.84.

The term pIC50 denotes −log10 of the IC50, conventionally taken in molar units.
